According to ChEMBL document CHEMBL5046236, “Synthesis and structure-activity relationship study of new biaryl amide derivatives and their inhibitory effects against hepatitis C virus” (Eur J Med Chem, 2022):

Columns and labels:
Hepatitis C virus = assay: Antiviral activity against Hepatitis C virus infected in human Huh7.5 cells assessed as inhibition of viral replication incubated for 72 hrs by qRT-PCR analysis; format: functional, organism-based, Hepacivirus hominis; conditions: Huh7.5, 72 h
Huh-7.5 = assay: Cytotoxicity against human Huh7.5 cells assessed as inhibition of cell growth measured after 96 hrs by MTT assay; format: toxicity, cell-based; conditions: huh-7.5, 96 h
Method in brief: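 Huh7.5 cells in DMEM with 10% heat-inactivated FBS, seeded at 3.0 × 10⁴ cells/cm²; after 24 h, fresh medium with compound added (DMSO stocks, eight 1:5 serial dilutions).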

[1] = Selectivity index, ratio of CC50 for cytotoxicity against human Huh7.5 cells to EC50 for antiviral activity against Hepatitis C virus infected in human Huh7.5 cells; format: toxicity, cell-based; conditions: read-out: Ratio CC50/EC50
[2] = biological target: DNA dC->dU-editing enzyme APOBEC-3G (Homo sapiens) (UniProt Q9HC16); assay: Inhibition of Vif-mediated human A3G degradation in HEK-293T cells cotransfected with hA3G and Vif at 20 uM by western blot analysis relative to control; format: cell-based
Method in brief: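 293T cells cotransfected with hA3G and Vif expression vectors, then treated with compounds at 20 μM; MG132 proteasome inhibitor as positive control, DMSO-treated cells as comparator for hA3G degradation.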

Sequence of DNA dC->dU-editing enzyme APOBEC-3G (Homo sapiens) (Q9HC16 whole entry): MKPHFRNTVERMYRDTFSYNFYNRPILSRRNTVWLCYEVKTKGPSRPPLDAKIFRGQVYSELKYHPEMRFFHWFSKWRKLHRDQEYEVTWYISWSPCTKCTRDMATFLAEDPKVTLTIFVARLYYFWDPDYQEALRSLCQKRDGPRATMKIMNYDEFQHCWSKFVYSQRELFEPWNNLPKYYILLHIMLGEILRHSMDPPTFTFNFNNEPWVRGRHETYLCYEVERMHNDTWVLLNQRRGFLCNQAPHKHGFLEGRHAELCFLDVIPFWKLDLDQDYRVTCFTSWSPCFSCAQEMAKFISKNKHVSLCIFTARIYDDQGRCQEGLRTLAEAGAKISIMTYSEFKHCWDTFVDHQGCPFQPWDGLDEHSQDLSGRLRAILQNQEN

SMILES	EC50 (Hepatitis C virus) [µM]	CC50 (Huh-7.5) [µM]	selectivity ratio [1]	inhibition [2] [%]
CCC(=O)Nc1cc(C(=O)Nc2ccc(-c3cc4ccccc4[nH]3)cc2)ccc1OC	7.41	65.6	9	> 50
CCC(=O)Nc1cc(C(=O)Nc2ccc(CN3CCN(C)CC3)c(C(F)(F)F)c2)ccc1OCCCCl	0.22	7.87	36.3	
CCC(=O)Nc1cc(C(=O)Nc2ccc(OC)cc2)ccc1OCCCN1CCN(C)CC1	13.5	126	9.4	> 50
COc1ccc(NC(=O)c2ccc(OCCCN(C)C)c([N+](=O)[O-])c2)cc1	8.96	126	14	< 25
CCC(=O)Nc1cc(C(=O)Nc2ccc(N(C)C)cc2)ccc1OC(C)C	6.03	80.6	13	
CN1CCN(Cc2ccc(NC(=O)c3ccc(OCCCCl)c(S(N)(=O)=O)c3)cc2C(F)(F)F)CC1	1.14	5.47	6.2	
CCCOc1ccc(C(=O)Nc2ccc(OC)cc2)cc1[N+](=O)[O-]				< 25
CCC(=O)Nc1cc(C(=O)Nn2c(C)nnc2S)ccc1OC	14.4	> 200	> 14	> 50
CN(C)C1CN(Cc2ccc(NC(=O)c3ccc(OCCCCl)c([N+](=O)[O-])c3)cc2C(F)(F)F)C1	0.021	7.8	371	
COc1ccc(C(=O)Nc2cc(OC)c(OC)c(OC)c2)cc1NC(=O)C(C)Br (centres undefined)	2.1	15	7	
COc1ccc(C(=O)Nc2ccc(N(C)C)cc2)cc1[N+](=O)[O-]	4.07	88.2	22	> 50
CCC(=O)Nc1cc(C(=O)Nc2ccc(CN3CCN(C)CC3)c(C(F)(F)F)c2)ccc1OC(C)C	0.3	15.3	51	
CCOc1ccc(C(=O)Nc2ccc(OC)cc2)cc1NC(=O)CC	1.47	73.2	48	25
COc1ccc(NC(=O)c2ccc3c(c2)NC(=O)CO3)cc1	7.46	77.3	10	25
CCC(=O)Nc1cc(C(=O)Nc2ccc(CN3CCN(C)CC3)cc2)ccc1OC	> 22.2	> 200		25
CC(C)Oc1ccc(C(=O)Nc2ccc(CN3CCN(C)CC3)c(C(F)(F)F)c2)cc1[N+](=O)[O-]	0.095	3.5	39	< 25
COc1ccc(NC(=O)c2ccc3c(c2)NCCO3)cc1	> 22.2	153		< 25
CCC(=O)Nc1cc(C(=O)Nc2ccc(N3CCN(C)CC3)cc2)ccc1OC	> 22.2	> 200		
CN1CCN(Cc2ccc(NC(=O)c3ccc(OCCCCCCl)c([N+](=O)[O-])c3)cc2C(F)(F)F)CC1	0.06	2.14	36	
CN(C)C1CCN(Cc2ccc(NC(=O)c3ccc(OCCCCl)c([N+](=O)[O-])c3)cc2C(F)(F)F)CC1	0.38	5.5	14	
CCC(=O)Nc1cc(C(=O)Nc2ccc(OC)cc2)ccc1OC	1.3	109	84	> 50
CC1CCN(c2ccc(NC(=O)c3ccc(OCCCCl)c([N+](=O)[O-])c3)cn2)CC1	0.64	9.2	14.4	
CCC[C@H](NC(=O)[C@@H]1[C@H]2CCC[C@H]2CN1C(=O)[C@@H](NC(=O)[C@@H](NC(=O)c1cnccn1)C1CCCCC1)C(C)(C)C)C(=O)C(=O)NC1CC1		23.7		
CC(C)Oc1ccc(C(=O)Nc2ccc(CN3CCN(C)CC3)c(C(F)(F)F)c2)cc1N	1.32	21.6	16	

SMILES	EC50 (Hepatitis C virus) [µM]	CC50 (Huh-7.5) [µM]	selectivity ratio [1]	inhibition [2] [%]
COc1ccc(NC(=O)c2ccc(OC(C)C)c([N+](=O)[O-])c2)cc1	2.86	23.4	8	< 25
CN1CCN(Cc2ccc(NC(=O)c3ccc(OCCCl)c([N+](=O)[O-])c3)cc2C(F)(F)F)CC1	0.044	9.04	204	
CC(C)Oc1ccc(C(=O)Nc2ccc(CN3CCN(C)CC3)c(C(F)(F)F)c2)cc1NC(=O)C(C)Br (centres undefined)	0.32	8.7	27	
CN(C)C1CCN(Cc2ccc(NC(=O)c3ccc(OCCCCl)c([N+](=O)[O-])c3)cc2C(F)(F)F)C1 (centres undefined)	0.051	5.8	113	
CN1CCN(Cc2ccc(NC(=O)c3ccc(OCCCCl)c(F)c3)cc2C(F)(F)F)CC1	0.49	8.8	18.9	
CCC(=O)Nc1cc(C(=O)Nc2ccc(OC)cc2)ccc1OCCCN(C)C	> 22.2	154		> 50
CN1CCN(Cc2ccc(NC(=O)c3ccc(OCCCCl)c(C(F)(F)F)c3)cc2C(F)(F)F)CC1	0.13	13.4	99.6	
COc1ccc2c(O[C@@H]3C[C@H]4C(=O)N[C@]5(C(=O)NS(=O)(=O)C6CC6)CC5/C=C\CCCCN(C)C(=O)[C@@H]4C3)cc(-c3nc(C(C)C)cs3)nc2c1C (single isomer, unassigned)	0.008	38	4760	
CC(C)Oc1ccc(C(=O)Nc2ccc(N(C)C)cc2)cc1N	7.41	72.1	10	
CC1CN(Cc2ccc(NC(=O)c3ccc(OCCCCl)c([N+](=O)[O-])c3)cc2C(F)(F)F)CC(C)O1 (centres undefined)	0.174	2.3	13.3	
COc1ccc(NC(=O)c2ccc(OCCCN(C)C)c(N)c2)cc1				< 25
CC(C)Oc1ccc(C(=O)Nc2ccc(N(C)C)cc2)cc1[N+](=O)[O-]	3.1	50	16	
O=C(Nc1ccc(CN2CC(C(=O)O)C2)c(C(F)(F)F)c1)c1ccc(OCCCCl)c([N+](=O)[O-])c1	4.72	> 200	> 42	
COc1ccc(NC(=O)c2ccc(OCCCN3CCN(C)CC3)c(N)c2)cc1				< 25
COc1ccc(NC(=O)c2ccc(OCCCN3CCN(C)CC3)c([N+](=O)[O-])c2)cc1				< 25
CN1CCN(Cc2ccc(NC(=O)c3ccc(OCCCCl)c([N+](=O)[O-])c3)cc2C#N)CC1	0.65	15.5	23	
CC(C)Oc1ccc(C(=O)Nc2ccc(N(C)C)cc2)cc1NC(=O)C(C)Br (centres undefined)	4.34	7.9	2	
CCC(=O)Nc1cc(C(=O)Nc2ccc(OC)cc2)ccc1OCCCCl	7.41	158	21	
O=C(Nc1ccc(CN2CCOCC2)c(C(F)(F)F)c1)c1ccc(OCCCCl)c([N+](=O)[O-])c1	0.315	6.1	19.3	
CN1CCN(Cc2ccc(NC(=O)c3ccc(OCCCCl)c(N)c3)cc2C(F)(F)F)CC1	1.18	12.9	10.9	
CN1CCN(Cc2ccc(NC(=O)c3ccc(OCCCCl)c(Cl)c3)cc2C(F)(F)F)CC1	0.58	4.1	7	
CCC(=O)Nc1cc(C(=O)Nc2ccc(OC)cc2)ccc1OCCCN1CCOCC1	> 22.2	49.2		
CN1CCN(Cc2ccc(NC(=O)c3ccc(OCCCCCl)c([N+](=O)[O-])c3)cc2C(F)(F)F)CC1	0.1	3.74	37	
